{"data": "Published values collected from several papers", "target": "Glycogen synthase kinase-3 alpha (GSK3A, Homo sapiens, UniProt P49840)", "note": "Each line is one published result; the experiments were not run side by side."}
{"SMILES": "O=C(c1ccc(Nc2ncc(Cl)c(-c3cc4ccccc4s3)n2)cc1)N1CCC(N2CCCC2)CC1", "test": "binding, competition with immobilised ligand", "setting": "1 µM", "remaining binding": "11%"}
{"SMILES": "COc1ccc2c(c1)O[C@@H](c1ccc(OC)c(OC)c1)C[C@H]2NC(=O)C1(c2ccc3c(c2)OC(F)(F)O3)CC1", "test": "cell-free assay, competition with immobilised ligand", "setting": "1 µM", "remaining binding": "100%"}
{"SMILES": "C[C@@H](c1ccc(-n2cnc3c(N)ncnc32)cc1)N1CCc2nn(C)c(Cc3ccccc3)c2C1=O", "test": "binding, competition with immobilised ligand", "setting": "0.1 µM", "remaining binding": "72%"}
{"SMILES": "O=C(Nc1c[nH]nc1C(=O)NC1CCNCC1)c1cc(F)cc(F)c1", "test": "binding, competition with immobilised ligand", "setting": "1 µM", "remaining binding": "14%"}
{"SMILES": "C[C@H](NC(=O)c1cnc2n1[C@](C)(Cc1ccc(C#N)cc1)C(=O)N2c1cc(Cl)c(F)c(Cl)c1)C(=O)NC1(c2ccccn2)CC1", "test": "cell-free assay, competition with immobilised ligand", "setting": "1 µM", "remaining binding": "100%"}
{"SMILES": "O=C(c1ccc(Nc2nccc(-c3cc4ccccc4s3)n2)cc1)N1CCC(N2CCCC2)CC1", "test": "binding, competition with immobilised ligand", "setting": "1 µM", "remaining binding": "82%"}
{"SMILES": "CN(C)c1ncc(F)c(-c2cnn3ncccc23)n1", "test": "binding", "setting": "1 µM", "remaining binding": "82%"}
{"SMILES": "c1cncc(-c2cccc(Nc3nccc(NC4CCCCC4)n3)c2)c1", "test": "binding, competition with immobilised ligand", "setting": "10 µM", "remaining binding": "65%"}
{"SMILES": "CN(CCCC(F)(F)F)c1nccc(-c2cnn3ncccc23)n1", "test": "binding", "setting": "1 µM", "remaining binding": "100%"}
{"SMILES": "C=CC(=O)N1CCC(C(=O)NCC(=O)N2CCN(c3nc(-c4cnc(N)nc4C(F)F)nc(N4CCOCC4)n3)CC2)CC1", "test": "binding, competition with immobilised ligand", "setting": "1 µM", "remaining binding": "92%"}
{"SMILES": "CC1CCCN1c1nccc(-c2cnn3ncccc23)n1 (centres unmarked)", "test": "binding", "setting": "1 µM", "remaining binding": "94%"}
{"SMILES": "CC(C)(O)c1cncc(-c2nc3ccc(F)cc3n2C2CC2)c1", "test": "cell-free assay, competition with immobilised ligand", "setting": "1 µM", "remaining binding": "100%"}
{"SMILES": "C[C@@H]1CCN(c2nccc(-c3cnn4ncccc34)n2)C1", "test": "binding", "setting": "1 µM", "remaining binding": "80%"}
{"SMILES": "COc1cnc(Nc2cccc(S(N)(=O)=O)c2)nc1N1CCN(c2ccccc2)CC1", "test": "binding, competition with immobilised ligand", "setting": "1 µM", "remaining binding": "99%"}
{"SMILES": "COCCOc1nc(-c2ccc(Cl)nc2)nc2c1CN(C(=O)c1ncn3ccccc13)CC2", "test": "cell-free assay, competition with immobilised ligand", "setting": "0.1 µM", "remaining binding": "100%"}
{"SMILES": "O=C(NCCCN1CCOCC1)c1ccc(Nc2ncc(Cl)c(-c3ccc(Cl)s3)n2)cc1", "test": "binding, competition with immobilised ligand", "setting": "1 µM", "remaining binding": "43%"}
{"SMILES": "CN(C)C(=O)Cn1cc(-c2nc([C@@](C)(c3ccc(-c4cnc(N)nc4)cc3)C3CC3)no2)cn1", "test": "cell-free assay, competition with immobilised ligand", "setting": "1 µM", "remaining binding": "100%"}
{"SMILES": "COc1cnc(Nc2cccc(S(N)(=O)=O)c2)nc1N1CCN(c2ccccc2)C(=O)C1", "test": "binding, competition with immobilised ligand", "setting": "1 µM", "remaining binding": "90%"}
{"SMILES": "N[C@@H]1CCN(c2nccc(-c3cnn4ncccc34)n2)C1", "test": "binding", "setting": "1 µM", "remaining binding": "100%"}
{"SMILES": "O=C(NC[C@@H]1[C@H]2CN(C(=O)OCc3cc(C(F)(F)F)cc(C(F)(F)F)c3)C[C@@H]12)c1ccc2[nH]nnc2c1", "test": "cell-free assay, competition with immobilised ligand", "setting": "1 µM", "remaining binding": "99%"}
